Experimental data reported in ChEMBL document CHEMBL3124921, “Discovery of nitropyridine derivatives as potent HIV-1 non-nucleoside reverse transcriptase inhibitors via a structure-based core refining approach” (Eur J Med Chem, 2014).

Biological target: Human immunodeficiency virus type 1 reverse transcriptase (Human immunodeficiency virus 1, UniProt Q72547)
Assay: Inhibition of wild type HIV-1 reverse transcriptase using […] as template/primer assessed as inhibition of biotin-dUTP incorporation after 1 hr by microtiter plate ELISA reader analysis
Conditions: not given

Compound | IC50 [µM]
Cc1cc(C)c(Oc2cc(Nc3ccc(C#N)cc3)ncc2[N+](=O)[O-])c(C)c1 | 6.9
Cc1cc(Br)c(Oc2cc(Nc3ccc(C#N)cc3)ncc2[N+](=O)[O-])c(Br)c1 | 10.4
Cc1cc(C#N)cc(C)c1Oc1cc(Nc2ccc(C#N)cc2)ncc1[N+](=O)[O-] | 8.5

System: not listed separately
Assay: Selectivity index, ratio of CC50 for human MT4 cells to EC50 for HIV-2 ROD infected in human MT4 cells
Type: toxicity, cell-based
Conditions: read-out: Ratio CC50/EC50
Summary of the method: (§1)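 MT-4 cells are seeded at 6 × 10⁵ cells/mL. Serial fivefold compound dilutions go into two triplicate series, one mock-infected and one virus-infected. After 5 days, viability is read by MTT reduction to formazan, with absorbance at 540 and 690 nm. EC50 comes from infected wells and CC50 from mock-infected wells. SI = CC50/EC50.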

Compound | selectivity ratio
Cc1cc(C)c(Oc2cc(Nc3ccc(C#N)cc3)ncc2[N+](=O)[O-])c(C)c1 | < 1
N#Cc1ccc(Nc2cc(Nc3c(F)cc(Br)cc3Br)c([N+](=O)[O-])cn2)cc1 | < 1
Cc1cc(Br)c(Oc2cc(Nc3ccc(C#N)cc3)ncc2[N+](=O)[O-])c(Br)c1 | < 1
Cc1cccc(C)c1Oc1cc(Nc2ccc(C#N)cc2)ncc1[N+](=O)[O-] | < 1
N#Cc1ccc(Nc2cc(Oc3c(Cl)cc([N+](=O)[O-])cc3Cl)c([N+](=O)[O-])cn2)cc1 | < 1
COc1cccc(OC)c1Oc1cc(Nc2ccc(C#N)cc2)ncc1[N+](=O)[O-] | < 1
Cc1ccc(Nc2cc(Oc3c(C)cc(C#N)cc3C)c([N+](=O)[O-])cn2)cc1 | < 1
Cc1cc(C#N)cc(C)c1Oc1cc(Nc2ccc(C#N)cc2)ncc1[N+](=O)[O-] | < 1
Cc1cc(C)c(Nc2cc(Nc3ccc(C#N)cc3)ncc2[N+](=O)[O-])c(C)c1 | < 1
Cc1cc(Br)cc(C)c1Oc1cc(Nc2ccc(C#N)cc2)ncc1[N+](=O)[O-] | < 1
Cc1cc(Br)c(Nc2cc(Nc3ccc(C#N)cc3)ncc2[N+](=O)[O-])c(Br)c1 | < 1

System: not listed separately
Assay: Selectivity index, ratio of CC50 for human MT4 cells to EC50 for wild type HIV-1 3B infected in human MT4 cells
Type: toxicity, cell-based
Conditions: read-out: Ratio CC50/EC50
Summary of the method: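 HIV-1 IIIB is added at 100–300 CCID50 per well to MT-4 cells seeded at 6 × 10⁵ cells/mL. Fivefold serial compound dilutions are run in triplicate, with a parallel mock-infected series for cytotoxicity. MTT viability is read at 540 and 690 nm after 5 days. SI = CC50 (mock-infected) / EC50 (infected).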

Compound | selectivity ratio
Cc1cc(C)c(Oc2cc(Nc3ccc(C#N)cc3)ncc2[N+](=O)[O-])c(C)c1 | 1250
N#Cc1ccc(Nc2cc(Nc3c(F)cc(Br)cc3Br)c([N+](=O)[O-])cn2)cc1 | 49
Cc1cc(Br)c(Oc2cc(Nc3ccc(C#N)cc3)ncc2[N+](=O)[O-])c(Br)c1 | 691
Cc1cccc(C)c1Oc1cc(Nc2ccc(C#N)cc2)ncc1[N+](=O)[O-] | 214
N#Cc1ccc(Nc2cc(Oc3c(Cl)cc([N+](=O)[O-])cc3Cl)c([N+](=O)[O-])cn2)cc1 | 2
COc1cccc(OC)c1Oc1cc(Nc2ccc(C#N)cc2)ncc1[N+](=O)[O-] | 74
Cc1ccc(Nc2cc(Oc3c(C)cc(C#N)cc3C)c([N+](=O)[O-])cn2)cc1 | < 1
Cc1cc(C#N)cc(C)c1Oc1cc(Nc2ccc(C#N)cc2)ncc1[N+](=O)[O-] | 339
Cc1cc(C)c(Nc2cc(Nc3ccc(C#N)cc3)ncc2[N+](=O)[O-])c(C)c1 | 9
Cc1cc(Br)cc(C)c1Oc1cc(Nc2ccc(C#N)cc2)ncc1[N+](=O)[O-] | 45
Cc1cc(Br)c(Nc2cc(Nc3ccc(C#N)cc3)ncc2[N+](=O)[O-])c(Br)c1 | 43

System: not listed separately
Assay: Selectivity index, ratio of CC50 for human MT4 cells to EC50 for HIV-1 RES056 harboring reverse transcriptase K103N/Y181C double mutant infected in human MT4 cells
Type: toxicity, cell-based
Conditions: read-out: Ratio CC50/EC50
Summary of the method: as §1

Compound | selectivity ratio
Cc1cc(C)c(Oc2cc(Nc3ccc(C#N)cc3)ncc2[N+](=O)[O-])c(C)c1 | < 1
N#Cc1ccc(Nc2cc(Nc3c(F)cc(Br)cc3Br)c([N+](=O)[O-])cn2)cc1 | < 1
Cc1cc(Br)c(Oc2cc(Nc3ccc(C#N)cc3)ncc2[N+](=O)[O-])c(Br)c1 | < 1
Cc1cccc(C)c1Oc1cc(Nc2ccc(C#N)cc2)ncc1[N+](=O)[O-] | < 1
N#Cc1ccc(Nc2cc(Oc3c(Cl)cc([N+](=O)[O-])cc3Cl)c([N+](=O)[O-])cn2)cc1 | < 1
COc1cccc(OC)c1Oc1cc(Nc2ccc(C#N)cc2)ncc1[N+](=O)[O-] | < 1
Cc1ccc(Nc2cc(Oc3c(C)cc(C#N)cc3C)c([N+](=O)[O-])cn2)cc1 | < 1
Cc1cc(C#N)cc(C)c1Oc1cc(Nc2ccc(C#N)cc2)ncc1[N+](=O)[O-] | < 1
Cc1cc(C)c(Nc2cc(Nc3ccc(C#N)cc3)ncc2[N+](=O)[O-])c(C)c1 | < 1
Cc1cc(Br)cc(C)c1Oc1cc(Nc2ccc(C#N)cc2)ncc1[N+](=O)[O-] | < 1
Cc1cc(Br)c(Nc2cc(Nc3ccc(C#N)cc3)ncc2[N+](=O)[O-])c(Br)c1 | < 1

System: not listed separately
Assay: Cytotoxicity against human MT4 cells assessed as growth inhibition after 5 days by MTT assay
Type: cell-based
Conditions: not given
Summary of the method: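 Mock-infected MT-4 cells (6 × 10⁵ cells/mL) were run in parallel triplicate wells with serial fivefold compound dilutions added from 10× stocks and culture medium instead of virus. Viability was measured by MTT at day 5, reading absorbance at 540 and 690 nm.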

Compound | CC50 at 120 h [µM]
Cc1cc(C)c(Oc2cc(Nc3ccc(C#N)cc3)ncc2[N+](=O)[O-])c(C)c1 | 69.9
N#Cc1ccc(Nc2cc(Nc3c(F)cc(Br)cc3Br)c([N+](=O)[O-])cn2)cc1 | 149
Cc1cc(Br)c(Oc2cc(Nc3ccc(C#N)cc3)ncc2[N+](=O)[O-])c(Br)c1 | 23.6
Cc1cccc(C)c1Oc1cc(Nc2ccc(C#N)cc2)ncc1[N+](=O)[O-] | 126
N#Cc1ccc(Nc2cc(Oc3c(Cl)cc([N+](=O)[O-])cc3Cl)c([N+](=O)[O-])cn2)cc1 | 26.5
COc1cccc(OC)c1Oc1cc(Nc2ccc(C#N)cc2)ncc1[N+](=O)[O-] | 319
Cc1ccc(Nc2cc(Oc3c(C)cc(C#N)cc3C)c([N+](=O)[O-])cn2)cc1 | 207
Cc1cc(C#N)cc(C)c1Oc1cc(Nc2ccc(C#N)cc2)ncc1[N+](=O)[O-] | 36.1
Cc1cc(C)c(Nc2cc(Nc3ccc(C#N)cc3)ncc2[N+](=O)[O-])c(C)c1 | 262
Cc1cc(Br)cc(C)c1Oc1cc(Nc2ccc(C#N)cc2)ncc1[N+](=O)[O-] | 12.3
Cc1cc(Br)c(Nc2cc(Nc3ccc(C#N)cc3)ncc2[N+](=O)[O-])c(Br)c1 | 167

System: Human immunodeficiency virus 2
Assay: Antiviral activity against HIV-2 ROD infected in human MT4 cells assessed as protection against virus-induced cytopathogenicity after 5 days by MTT assay
Type: functional, organism-based
Conditions: Human immunodeficiency virus 2, ISOLATE ROD, MT4, 120 h
Summary of the method: (§2)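 Compounds added at the start as 10× stocks to triplicate wells, then serially diluted fivefold. Virus stock at […] CCID50 was added to MT-4 cells resuspended at 6 × 10⁵ cells/mL. Viability was read by MTT reduction to formazan five days post-infection, with absorbance measured at 540 and 690 nm. EC50 is the concentration protecting against virus-induced cytopathicity.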

Compound | EC50 [µM]
Cc1cc(C)c(Oc2cc(Nc3ccc(C#N)cc3)ncc2[N+](=O)[O-])c(C)c1 | > 69.9
N#Cc1ccc(Nc2cc(Nc3c(F)cc(Br)cc3Br)c([N+](=O)[O-])cn2)cc1 | > 149
Cc1cc(Br)c(Oc2cc(Nc3ccc(C#N)cc3)ncc2[N+](=O)[O-])c(Br)c1 | > 23.6
Cc1cccc(C)c1Oc1cc(Nc2ccc(C#N)cc2)ncc1[N+](=O)[O-] | > 126
N#Cc1ccc(Nc2cc(Oc3c(Cl)cc([N+](=O)[O-])cc3Cl)c([N+](=O)[O-])cn2)cc1 | > 26.5
COc1cccc(OC)c1Oc1cc(Nc2ccc(C#N)cc2)ncc1[N+](=O)[O-] | > 319
Cc1ccc(Nc2cc(Oc3c(C)cc(C#N)cc3C)c([N+](=O)[O-])cn2)cc1 | > 207
Cc1cc(C#N)cc(C)c1Oc1cc(Nc2ccc(C#N)cc2)ncc1[N+](=O)[O-] | > 36.1
Cc1cc(C)c(Nc2cc(Nc3ccc(C#N)cc3)ncc2[N+](=O)[O-])c(C)c1 | > 262
Cc1cc(Br)cc(C)c1Oc1cc(Nc2ccc(C#N)cc2)ncc1[N+](=O)[O-] | > 12.3
Cc1cc(Br)c(Nc2cc(Nc3ccc(C#N)cc3)ncc2[N+](=O)[O-])c(Br)c1 | > 167

System: Human immunodeficiency virus 1
Assay: Antiviral activity against HIV-1 RES056 harboring reverse transcriptase K103N/Y181C double mutant infected in human MT4 cells assessed as protection against virus-induced cytopathogenicity after 5 days by MTT assay
Type: functional, organism-based
Conditions: Human immunodeficiency virus 1, RES056, MT4, 120 h
Summary of the method: as §1

Compound | EC50 [µM]
Cc1cc(C)c(Oc2cc(Nc3ccc(C#N)cc3)ncc2[N+](=O)[O-])c(C)c1 | > 69.9
N#Cc1ccc(Nc2cc(Nc3c(F)cc(Br)cc3Br)c([N+](=O)[O-])cn2)cc1 | > 149
Cc1cc(Br)c(Oc2cc(Nc3ccc(C#N)cc3)ncc2[N+](=O)[O-])c(Br)c1 | > 23.6
Cc1cccc(C)c1Oc1cc(Nc2ccc(C#N)cc2)ncc1[N+](=O)[O-] | > 126
N#Cc1ccc(Nc2cc(Oc3c(Cl)cc([N+](=O)[O-])cc3Cl)c([N+](=O)[O-])cn2)cc1 | > 26.5
COc1cccc(OC)c1Oc1cc(Nc2ccc(C#N)cc2)ncc1[N+](=O)[O-] | > 319
Cc1ccc(Nc2cc(Oc3c(C)cc(C#N)cc3C)c([N+](=O)[O-])cn2)cc1 | > 207
Cc1cc(C#N)cc(C)c1Oc1cc(Nc2ccc(C#N)cc2)ncc1[N+](=O)[O-] | > 36.1
Cc1cc(C)c(Nc2cc(Nc3ccc(C#N)cc3)ncc2[N+](=O)[O-])c(C)c1 | > 262
Cc1cc(Br)cc(C)c1Oc1cc(Nc2ccc(C#N)cc2)ncc1[N+](=O)[O-] | > 12.3
Cc1cc(Br)c(Nc2cc(Nc3ccc(C#N)cc3)ncc2[N+](=O)[O-])c(Br)c1 | > 167

System: Human immunodeficiency virus 1
Assay: Antiviral activity against wild type HIV-1 3B infected in human MT4 cells assessed as protection against virus-induced cytopathogenicity after 5 days by MTT assay
Type: functional, organism-based
Conditions: Human immunodeficiency virus 1, 3B, MT4, 120 h
Summary of the method: as §2

Compound | EC50 [µM]
Cc1cc(C)c(Oc2cc(Nc3ccc(C#N)cc3)ncc2[N+](=O)[O-])c(C)c1 | 0.056
N#Cc1ccc(Nc2cc(Nc3c(F)cc(Br)cc3Br)c([N+](=O)[O-])cn2)cc1 | 3.05
Cc1cc(Br)c(Oc2cc(Nc3ccc(C#N)cc3)ncc2[N+](=O)[O-])c(Br)c1 | 0.034
Cc1cccc(C)c1Oc1cc(Nc2ccc(C#N)cc2)ncc1[N+](=O)[O-] | 0.58
N#Cc1ccc(Nc2cc(Oc3c(Cl)cc([N+](=O)[O-])cc3Cl)c([N+](=O)[O-])cn2)cc1 | 16.8
COc1cccc(OC)c1Oc1cc(Nc2ccc(C#N)cc2)ncc1[N+](=O)[O-] | 4.28
Cc1ccc(Nc2cc(Oc3c(C)cc(C#N)cc3C)c([N+](=O)[O-])cn2)cc1 | > 207
Cc1cc(C#N)cc(C)c1Oc1cc(Nc2ccc(C#N)cc2)ncc1[N+](=O)[O-] | 0.11
Cc1cc(C)c(Nc2cc(Nc3ccc(C#N)cc3)ncc2[N+](=O)[O-])c(C)c1 | 30.2
Cc1cc(Br)cc(C)c1Oc1cc(Nc2ccc(C#N)cc2)ncc1[N+](=O)[O-] | 0.27
Cc1cc(Br)c(Nc2cc(Nc3ccc(C#N)cc3)ncc2[N+](=O)[O-])c(Br)c1 | 3.85
